Source: ChEMBL document CHEMBL4152257, “Discovery of novel β-carboline/acylhydrazone hybrids as potent antitumor agents and overcome drug resistance” (Eur J Med Chem, 2018)
Calls of active or inactive are those of the source. The rule behind the calls is not given here.

Experiments:
[1] = system: MCF7; test: Induction of apoptosis in human MCF7 cells assessed as early apoptotic cells at 100 uM after 48 hrs by annexin V-FITC/PI dual staining based flow cytometry (reference value: 11%); type: functional
[2] = system: MCF7; test: Induction of apoptosis in human MCF7 cells assessed as necrotic cells at 10 uM after 48 hrs by annexin V-FITC/PI dual staining based flow cytometry (reference value: 0.16%); type: functional
[3] = system: MCF7; test: Cell cycle arrest in human MCF7 cells assessed as accumulation at sub-G1 phase after 18 hrs by propidium iodide staining based flow cytometry; type: functional
[4] = system: MCF7; test: Cell cycle arrest in human MCF7 cells assessed as accumulation at G2/M phase after 18 hrs by propidium iodide staining based flow cytometry; type: functional
[5] = system: Raji; test: Antiproliferative activity against human Raji cells at 1 uM after 48 to 72 hrs by MTT assay relative to control; type: functional
Method in brief: (§1)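 Single-concentration screen in the MTT proliferation assay: log-phase cells seeded and allowed to adhere, exposed to compound at 1 µM for 48 h or 72 h, MTT added for 2-3 h, formazan dissolved in DMSO; percent inhibition versus control.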

[6] = Selectivity ratio of IC50 for HUVEC to IC50 for human A2780T cells; type: toxicity; conditions: HUVEC versus A2780T cells
[7] = system: MCF7; test: Cell cycle arrest in human MCF7 cells assessed as accumulation at G2/M phase at 100 uM after 18 hrs by propidium iodide staining based flow cytometry (reference value: 9.98%); type: functional
[8] = system: NCI/ADR-RES; test: Induction of apoptosis in human MCF7/ADR cells assessed as necrotic cells at 3 uM after 48 hrs by annexin V-FITC/PI dual staining based flow cytometry (reference value: 2.43%); type: functional
[9] = system: MCF7; test: Cell cycle arrest in human MCF7 cells assessed as accumulation at G0/G1 phase at 30 uM after 18 hrs by propidium iodide staining based flow cytometry (reference value: 45.22%); type: functional
[10] = system: NCI/ADR-RES; test: Induction of apoptosis in human MCF7/ADR cells assessed as necrotic cells at 100 uM after 48 hrs by annexin V-FITC/PI dual staining based flow cytometry (reference value: 2.43%); type: functional
[11] = Resistance index, ratio of IC50 for human A2780T cells to IC50 for human A2780S cells; type: functional
[12] = system: MCF7; test: Induction of apoptosis in human MCF7 cells assessed as necrotic cells at 100 uM after 48 hrs by annexin V-FITC/PI dual staining based flow cytometry (reference value: 0.16%); type: functional
[13] = system: MCF7; test: Induction of apoptosis in human MCF7 cells assessed as early apoptotic cells at 3 uM after 48 hrs by annexin V-FITC/PI dual staining based flow cytometry (reference value: 11%); type: functional
[14] = Selectivity ratio of IC50 for HUVEC to IC50 for human A549/TR cells; type: toxicity; conditions: HUVEC versus A549/TR cells
[15] = system: NCI/ADR-RES; test: Induction of apoptosis in human MCF7/ADR cells assessed as necrotic cells at 10 uM after 48 hrs by annexin V-FITC/PI dual staining based flow cytometry (reference value: 2.43%); type: functional
[16] = system: NCI-H460; test: Antiproliferative activity against human H460 cells after 48 to 72 hrs by MTT assay; type: functional, cell-based
Method in brief: (§2)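 Cells in log phase seeded and allowed to adhere, then exposed to graded compound concentrations for 48 h or 72 h; MTT added for a further 2-3 h, formazan dissolved in DMSO. IC50 taken from dose-response curves; mean ± SD of at least three independent experiments.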

[17] = system: MCF7; test: Induction of apoptosis in human MCF7 cells assessed as viable cells at 30 uM after 48 hrs by annexin V-FITC/PI dual staining based flow cytometry (reference value: 77.8%); type: functional; conditions: MCF7, 48 h, read-out: Activity
[18] = system: MCF7; test: Cell cycle arrest in human MCF7 cells assessed as accumulation at G2/M phase at 30 uM after 18 hrs by propidium iodide staining based flow cytometry (reference value: 9.98%); type: functional
[19] = system: MCF7; test: Cell cycle arrest in human MCF7 cells assessed as accumulation at S phase at 30 uM after 18 hrs by propidium iodide staining based flow cytometry (reference value: 44.80%); type: functional
[20] = system: Mus musculus; test: Toxicity in athymic nude Balb/C mouse xenografted with human H460 cells assessed as effect on abnormal behaviour at 100 mg/kg, po administered 3 times per week measured every 2 days; type: organism-based; conditions: in vivo, 48 h
Method in brief: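 Nude mice, 5-to-6-week-old females, given 5 × 10^6 H460 cells sc in right flank in HBSS; at 100 mm3 tumour volume randomized, 6 per group. Vehicle; oral 100 mg/kg three times weekly; or ip 30 mg/kg once weekly. Toxicity signs and mortality observed daily; body weight measured every 2 days.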

[21] = system: MCF7; test: Induction of apoptosis in human MCF7 cells assessed as viable cells at 3 uM after 48 hrs by annexin V-FITC/PI dual staining based flow cytometry (reference value: 77.8%); type: functional; conditions: MCF7, 48 h, read-out: Activity
[22] = system: MCF7; test: Cell cycle arrest in human MCF7 cells assessed as accumulation at G0/G1 phase at 100 uM after 18 hrs by propidium iodide staining based flow cytometry (reference value: 45.22%); type: functional
[23] = system: MCF7; test: Antiproliferative activity against human MCF7 cells after 48 to 72 hrs by MTT assay; type: functional, cell-based; method in brief: as §2
[24] = system: NCI-H460; test: Antitumor activity against human H460 cells xenografted in athymic nude Balb/C mouse assessed as tumor growth inhibition at 100 mg/kg, po administered 3 times per week measured on day 18 relative to control; type: functional; conditions: 432 h, read-out: TGI
Method in brief: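 Nude mice (5-6 weeks old, female) implanted sc in right flank with 5 × 10^6 H460 cells in HBSS; at 100 mm3 tumours, randomised 6 per group to vehicle, oral 100 mg/kg three times weekly, or ip 30 mg/kg once weekly. Tumour volume by caliper every 2 days as (π/6) × length × width²; body weight recorded; inhibition from tumour weights versus control.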

[25] = system: MCF7; test: Antiproliferative activity against human MCF7 cells at 1 uM after 48 to 72 hrs by MTT assay relative to control; type: functional; method in brief: as §1
[26] = system: NCI/ADR-RES; test: Induction of apoptosis in human MCF7/ADR cells assessed as viable cells at 3 uM after 48 hrs by annexin V-FITC/PI dual staining based flow cytometry (reference value: 89.8%); type: functional; conditions: read-out: Activity
[27] = system: MCF7; test: Induction of apoptosis in human MCF7 cells assessed as early apoptotic cells at 10 uM after 48 hrs by annexin V-FITC/PI dual staining based flow cytometry (reference value: 11%); type: functional
[28] = system: MCF7; test: Induction of apoptosis in human MCF7 cells assessed as late apoptotic cells after 48 hrs by annexin V-FITC/PI dual staining based flow cytometry; type: functional, cell-based
[29] = system: MCF7; test: Cell cycle arrest in human MCF7 cells assessed as accumulation at G2/M phase at 3 uM after 18 hrs by propidium iodide staining based flow cytometry (reference value: 9.98%); type: functional
[30] = system: NCI/ADR-RES; test: Induction of apoptosis in human MCF7/ADR cells assessed as early apoptotic cells at 100 uM after 48 hrs by annexin V-FITC/PI dual staining based flow cytometry (reference value: 2.72%); type: functional
[31] = system: NCI/ADR-RES; test: Induction of apoptosis in human MCF7/ADR cells assessed as early apoptotic cells at 30 uM after 48 hrs by annexin V-FITC/PI dual staining based flow cytometry (reference value: 2.72%); type: functional

With `N#Cc1ccc(COc2cccc(/C=N/NC(=O)c3cc4c(cn3)[nH]c3ccccc34)c2)cc1` the Activity [1] was 13%, the Activity [2] was 0.3% and the Activity [3] was “Active”. The Activity [4] was “Dose-dependent effect”, the inhibition at 1 µM [5] was 42.7% and the selectivity ratio [6] was 22.2. For the same compound, the Activity [7] was 4.29%, the Activity [8] was 6.04% and the Activity [9] was 38.62%. For the same compound, the Activity [10] was 9.14%, the “Ratio IC50” value [11] was 1.32 and the Activity [12] was 0.76%. For the same compound, the Activity [13] was 15.3%, the selectivity ratio [14] was 28.3 and the Activity [15] was 6.4%. The IC50 [16] was 1640 to 1730 nM, the viability at 30 µM [17] was 50.9% and the Activity [18] was 6.06%. The Activity [19] was 55.32%, the Activity [20] was “Non-Toxic” and the viability at 3 µM [21] was 66.8%. It also gave an Activity [22] of 41.83%, an IC50 [23] of 930 to 1020 nM and an inhibition in vivo at 100 mg/kg [24] of 17.2%. For the same compound, the inhibition at 1 µM [25] was 59.6%, the viability at 3 µM [26] was 84.3% and the Activity [27] was 13.1%. For the same compound, the Activity [28] was “Dose-dependent effect”, the Activity [29] was 9.31% and the Activity [30] was 7.11%. It also gave an Activity [31] of 4.85%.
